In ChEMBL document CHEMBL5338802, “To Fold or Not to Fold: Diastereomeric Optimization of an α-Helical Antimicrobial Peptide” (J Med Chem, 2023):
Converted amounts (≈) assume the structure as drawn. The source made the active and inactive calls. No cut-off for these calls is given here. Non-standard residues stand in square brackets, D forms with d. Residues, ends and D or L forms follow the SMILES beside them.

How the values were obtained:
Erythrocyte = assay: Hemolytic activity in human RBC incubated for 4 hrs by visual analysis; type: toxicity, cell-based
Burkholderia cenocepacia = assay: Antimicrobial activity against multidrug-resistant Burkholderia cenocepacia assessed as microbial growth inhibition incubated for 16 to 20 hrs by broth microdilution method; type: functional; settings: time 16-20 hrs
Outline: (§1)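 Broth microdilution in Mueller–Hinton broth pH 7.4. Peptides serially diluted 1/2 from 2 mg/mL water stocks over 0.5–64 μg/mL. Overnight LB colony culture diluted to OD600 0.022; roughly 5 × 10^5 CFU final inoculum. Static incubation at 37 °C for 16–20 h, then MTT added at room temperature. MIC is the lowest concentration with no visible growth, read by eye. Two independent duplicates.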

Klebsiella pneumoniae = assay: Antimicrobial activity against Klebsiella pneumoniae NCTC418 assessed as microbial growth inhibition incubated for 16 to 20 hrs by broth microdilution method; type: functional; settings: time 16-20 hrs
Outline: as §1, with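 “7.4.” for “7.4. Peptides serially diluted 1/2 from 2 mg/mL water stocks over 0.5–64 μg/mL.”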

Staphylococcus aureus = assay: Antimicrobial activity against methicillin-resistant Staphylococcus aureus COL assessed as microbial growth inhibition incubated for 16 to 20 hrs by MTT assay; type: functional; settings: time 16-20 hrs
Outline: as §1, with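 “7.4.” for “7.4. Peptides serially diluted 1/2 from 2 mg/mL water stocks over 0.5–64 μg/mL.”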

Pseudomonas aeruginosa [1] = assay: Antimicrobial activity against Pseudomonas aeruginosa PAO1 assessed as microbial growth inhibition incubated for 16 to 20 hrs by broth microdilution method; type: functional; settings: time 16-20 hrs
Outline: (§2)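 Broth microdilution in MH broth, pH 7.4. An overnight LB colony culture (37 °C, 180 rpm) was diluted to OD600 0.022, giving about 5 × 10^5 CFU per well. MTT was then added, and MIC was read by eye as the lowest concentration without visible growth. Two independent duplicates were run.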

Acinetobacter baumannii = assay: Antimicrobial growth against Acinetobacter baumannii ATCC 19606 assessed as microbial growth inhibition incubated for 16 to 20 hrs by broth microdilution method; type: functional; settings: time 16-20 hrs; outline: as §2
Pseudomonas aeruginosa [2] = assay: Antimicrobial activity against Pseudomonas aeruginosa PAO1 assessed as bacterial killing at 8 ug/ml measured after 1 hr by time-kill assay; type: functional, organism-based; settings: dose 8.0 µg/ml
Outline: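 P. aeruginosa PAO1 from an overnight LB culture was diluted to 2 × 10^6 CFU/mL in MH, pH 7.4, then mixed 1:1 with peptide in MH and incubated at 37 °C with shaking at 180 rpm. Survivors were counted by plating 10-fold dilutions on LB agar at 0–6 h (37 °C, 10 h). Done in triplicate.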

[3] = Induction of membrane disruption in eukaryotic inner membrane mimic EYPC vesicles assessed as carboxyfluorescein leakage at 10 ug/ml measured after 240 secs by fluorescence based assay; type: cell membranes; settings: dose 10.0 µg/ml, time 240.0 sec
Cell membrane = assay: Induction of membrane disruption in bacterial membrane mimic EYPG vesicles assessed as carboxyfluorescein leakage at 10 ug/ml measured after 240 secs by fluorescence based assay; type: subcellular; settings: dose 10.0 µg/ml, time 240.0 sec
[4] = Proteolytic stability in human serum assessed as drug degradation at 200 uM incubated for 10 mins by RP-HPLC analysis; type: ADME, cell-free
Escherichia coli = assay: Antimicrobial activity against Escherichia coli W3110 assessed as microbial growth inhibition incubated for 16 to 20 hrs by broth microdilution method; type: functional; settings: time 16-20 hrs; outline: as §2
HEK293 = assay: Cytotoxicity against HEK293 cells assessed as reduction in cell viability at 0 to 200 uM incubated for 24 hrs by Alamar blue assay; type: toxicity, cell-based; settings: human, hek293, 24 h, dose 0-200 µM
Outline: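 HEK293 cells were kept in DMEM with 10% FBS and penicillin/streptomycin, seeded at 4000 cells/well the day before, then exposed to peptide at 0–200 μM for 24 h at 37 °C, 5% CO2. Viability was read with 10% AlamarBlue for 3–5 h (ex 560/em 590 nm), normalized to untreated cells.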

Molecule	MHC (Erythrocyte) [µg/mL]	MIC (Burkholderia cenocepacia) [µg/mL]	MIC (Klebsiella pneumoniae) [µg/mL]	MIC (Staphylococcus aureus) [µg/mL]	MIC (Pseudomonas aeruginosa [1]) [µg/mL]	other results
CC(C)C[C@H](NC(=O)[C@H](CC(C)C)NC(=O)[C@H](CC(C)C)NC(=O)[C@H](CCCCN)NC(=O)[C@H](CC(C)C)NC(=O)[C@H](CC(C)C)NC(=O)[C@H](CCCCN)NC(=O)[C@H](CC(C)C)NC(=O)[C@H](CC(C)C)NC(=O)[C@@H](CCCCN)NC(=O)[C@H](N)CCCCN)C(N)=O	< 15.6	> 64	–	–	–	–
CC[C@H](C)[C@H](NC(=O)[C@@H](NC(=O)[C@@H](NC(=O)[C@@H](CCCCN)NC(=O)[C@@H](NC(=O)[C@@H](NC(=O)[C@@H](CCCCN)NC(=O)[C@@H](NC(=O)[C@@H](NC(=O)[C@@H](CCCCN)NC(=O)[C@H](N)CCCCN)[C@@H](C)CC)[C@@H](C)CC)[C@@H](C)CC)[C@@H](C)CC)[C@@H](C)CC)[C@@H](C)CC)C(N)=O (H-[dK][dK]II[dK]II[dK]III-NH2)	125	–	> 64	> 64	–	–
CC(C)C[C@H](NC(=O)[C@H](CC(C)C)NC(=O)[C@H](CC(C)C)NC(=O)[C@@H](CCCCN)NC(=O)[C@H](CC(C)C)NC(=O)[C@H](CC(C)C)NC(=O)[C@@H](CCCCN)NC(=O)[C@H](CC(C)C)NC(=O)[C@H](CC(C)C)NC(=O)[C@@H](CCCCN)NC(=O)[C@@H](CCCCN)NC(=O)[C@H](CC(C)C)NC(=O)[C@H](CC(C)C)NC(=O)[C@H](CC(C)C)NC(=O)[C@@H](CCCCN)NC(=O)[C@H](CC(C)C)NC(=O)[C@H](CC(C)C)NC(=O)[C@@H](CCCCN)NC(=O)[C@H](CC(C)C)NC(=O)[C@H](CC(C)C)NC(=O)[C@@H](CCCCN)NC(=O)[C@H](N)CCCCN)C(N)=O (H-[dK][dK]LL[dK]LL[dK]LLL[dK][dK]LL[dK]LL[dK]LLL-NH2)	< 15.6	–	> 64	> 64	> 64	MIC (Acinetobacter baumannii): > 64 µg/mL
CC(C)C[C@H](NC(=O)[C@H](CC(C)C)NC(=O)[C@H](CCCCN)NC(=O)[C@H](CC(C)C)NC(=O)[C@H](CC(C)C)NC(=O)[C@@H](CCCCN)NC(=O)[C@H](N)CCCCN)C(=O)N[C@@H](CCCCN)C(=O)N[C@@H](CC(C)C)C(=O)N[C@@H](CC(C)C)C(=O)N[C@H](CC(C)C)C(N)=O	125	> 64	–	–	–	Activity (Pseudomonas aeruginosa [2]): Active
H-RRLLRLLRLLL-NH2	15.6	–	–	–	8	Activity [3]: 99%; Activity (Cell membrane): 30%
CC(C)C[C@@H](NC(=O)[C@@H](CC(C)C)NC(=O)[C@@H](CC(C)C)NC(=O)[C@H](CCCCN)NC(=O)[C@@H](CC(C)C)NC(=O)[C@@H](CC(C)C)NC(=O)[C@H](CCCCN)NC(=O)[C@@H](CC(C)C)NC(=O)[C@@H](CC(C)C)NC(=O)[C@H](CCCCN)NC(=O)[C@@H](N)CCCCN)C(N)=O	250	–	–	–	–	Stability [4]: Unstable
CC(C)C[C@H](NC(=O)[C@H](CC(C)C)NC(=O)[C@H](CC(C)C)NC(=O)[C@H](CCCCN)NC(=O)[C@H](CC(C)C)NC(=O)[C@H](CC(C)C)NC(=O)[C@H](CCCCN)NC(=O)[C@@H](CC(C)C)NC(=O)[C@@H](CC(C)C)NC(=O)[C@@H](CCCCN)NC(=O)[C@@H](N)CCCCN)C(N)=O	< 15.6	> 64	–	–	–	–
CC[C@H](C)[C@H](NC(=O)[C@@H](NC(=O)[C@@H](NC(=O)[C@@H](CCCNC(=N)N)NC(=O)[C@@H](NC(=O)[C@@H](NC(=O)[C@@H](CCCNC(=N)N)NC(=O)[C@@H](NC(=O)[C@@H](NC(=O)[C@@H](CCCNC(=N)N)NC(=O)[C@H](N)CCCNC(=N)N)[C@@H](C)CC)[C@@H](C)CC)[C@@H](C)CC)[C@@H](C)CC)[C@@H](C)CC)[C@@H](C)CC)C(N)=O (H-[dR][dR]II[dR]II[dR]III-NH2)	250	–	32 (≈ 22.3 µM)	8 (≈ 5.58 µM)	4 (≈ 2.79 µM)	Activity [3]: 8%; Activity (Cell membrane): 98%; MIC (Escherichia coli): 8 µg/mL (≈ 5.58 µM); MIC (Acinetobacter baumannii): 8 µg/mL (≈ 5.58 µM)
CC(C)C[C@H](NC(=O)[C@H](CC(C)C)NC(=O)[C@H](CC(C)C)NC(=O)[C@H](CCCCN)NC(=O)[C@H](CC(C)C)NC(=O)[C@H](CC(C)C)NC(=O)[C@H](CCCCN)NC(=O)[C@H](CC(C)C)NC(=O)[C@H](CC(C)C)NC(=O)[C@H](CCCCN)NC(=O)[C@@H](N)CCCCN)C(N)=O	125	–	–	–	–	Activity (HEK293): Non-Toxic
CC(C)C[C@H](NC(=O)[C@H](CC(C)C)NC(=O)[C@H](CC(C)C)NC(=O)[C@H](CCCCN)NC(=O)[C@H](CC(C)C)NC(=O)[C@H](CC(C)C)NC(=O)[C@H](CCCCN)NC(=O)[C@@H](CC(C)C)NC(=O)[C@H](CC(C)C)NC(=O)[C@@H](CCCCN)NC(=O)[C@@H](N)CCCCN)C(N)=O	< 15.6	> 64	–	–	–	–
CC(C)C[C@H](NC(=O)[C@H](CCCCN)NC(=O)[C@H](N)CCCCN)C(=O)N[C@@H](CC(C)C)C(=O)N[C@@H](CCCCN)C(=O)N[C@@H](CC(C)C)C(=O)N[C@@H](CC(C)C)C(=O)N[C@@H](CCCCN)C(=O)N[C@@H](CC(C)C)C(=O)N[C@@H](CC(C)C)C(=O)N[C@H](CC(C)C)C(N)=O	62.5	–	–	–	–	Activity (Pseudomonas aeruginosa [2]): Active
CC(C)C[C@H](NC(=O)[C@H](CC(C)C)NC(=O)[C@H](CC(C)C)NC(=O)[C@H](CCCCN)NC(=O)[C@H](CC(C)C)NC(=O)[C@H](CC(C)C)NC(=O)[C@H](CCCCN)NC(=O)[C@H](CC(C)C)NC(=O)[C@H](CC(C)C)NC(=O)[C@@H](CCCCN)NC(=O)[C@@H](N)CCCCN)C(N)=O	< 15.6	> 64	–	–	–	–
CC(C)C[C@H](NC(=O)[C@H](CC(C)C)NC(=O)[C@H](CC(C)C)NC(=O)[C@H](CCCCN)NC(=O)[C@@H](CC(C)C)NC(=O)[C@H](CC(C)C)NC(=O)[C@H](CCCCN)NC(=O)[C@@H](CC(C)C)NC(=O)[C@@H](CC(C)C)NC(=O)[C@@H](CCCCN)NC(=O)[C@@H](N)CCCCN)C(N)=O	62.5	> 64	–	–	–	–
H-KKIIKIIKIII-NH2	62.5	–	> 64	> 64	> 64	–
H-KKLLKLLKLLLKKLLKLLKLLL-NH2	< 15.6	–	> 64	> 64	> 64	MIC (Escherichia coli): > 64 µg/mL; MIC (Acinetobacter baumannii): > 64 µg/mL
H-RRIIRIIRIII-NH2	62.5	–	16	16	64	Activity [3]: 39%; Activity (Cell membrane): 99%; MIC (Escherichia coli): 16 µg/mL; MIC (Acinetobacter baumannii): 8 µg/mL
CC(C)C[C@H](NC(=O)[C@H](CC(C)C)NC(=O)[C@H](CC(C)C)NC(=O)[C@@H](CCCNC(=N)N)NC(=O)[C@H](CC(C)C)NC(=O)[C@H](CC(C)C)NC(=O)[C@@H](CCCNC(=N)N)NC(=O)[C@H](CC(C)C)NC(=O)[C@H](CC(C)C)NC(=O)[C@@H](CCCNC(=N)N)NC(=O)[C@H](N)CCCNC(=N)N)C(N)=O (H-[dR][dR]LL[dR]LL[dR]LLL-NH2)	125	–	–	2 (≈ 1.39 µM)	–	–
